Assay results from ChEMBL document CHEMBL1146297, “Synthesis of 2'-paclitaxel methyl 2-glucopyranosyl succinate for specific targeted delivery to cancer cells” (Bioorg Med Chem Lett, 2007).
Converted amounts (≈) assume the structure as drawn. Values belong to the compound of their own block, whether it stands above or below them.

Key:
MCF7 [1] = assay: Cytotoxicity against human MCF7 cells at 25 ng/mL; assay type: functional
[2] = Stability in human serum for 4 hrs; assay type: ADME, cell-free; conditions: read-out: Stability
Procedure, shortened: (§1)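 Compound incubated in human serum at 4 µg/mL serum and 37 °C. It was then extracted with dichloromethane, and the remaining intact material was quantified by reverse-phase HPLC on a C18 column. Sampling ran up to 96 h, and stability is expressed as percent remaining.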

[3] = Cytotoxicity against human TW01 cells; assay type: functional, cell-based
A498 = assay: Cytotoxicity against human A498 cells; assay type: functional, cell-based
[4] = Cytotoxicity against human Hep3B cells; assay type: functional, cell-based, Hep 3B2
HCT-116 = assay: Cytotoxicity against human HCT116 cells; assay type: functional, cell-based
RPTEC [5] = assay: Cytotoxicity against human RPTEC cells; assay type: cell-based
MCF7 [6] = assay: Cytotoxicity against human MCF7 cells; assay type: functional, cell-based
Procedure, shortened: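 Human MCF-7 breast cancer cells were tested in a panel of eight cancer lines plus RPTEC normal renal epithelial cells, with growth inhibition measured across a concentration range. IC50 is the concentration giving 50% inhibition, taken as the mean of at least three independent experiments with SD under 10%.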

[7] = Solubility in water; assay type: physicochemical
NCI-H226 = assay: Cytotoxicity against human NCI-H226 cells; assay type: functional, cell-based
RPTEC [8] = assay: Selectivity index, IC50 for TW01 cells to human RPTEC cells; assay type: functional
Procedure, shortened: (§2)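 Selectivity index is the IC50 in the cancer line (MCF-7 or NPC-TW01) divided by the IC50 in normal RPTEC cells. Each IC50 is the mean of at least three independent experiments.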

[9] = Cytotoxicity against human MES-SA cells; assay type: functional, cell-based
RPTEC [10] = assay: Selectivity index, IC50 for MCF7 cells to human RPTEC cells; assay type: functional; procedure, shortened: as §2
MKN-45 = assay: Cytotoxicity against human MKN45 cells; assay type: functional, cell-based
[11] = Half life in human serum; assay type: ADME, cell-free; procedure, shortened: as §1

SMILES: CC(=O)O[C@H]1C(=O)[C@@]2(C)[C@H]([C@H](OC(=O)c3ccccc3)[C@]3(O)C[C@H](OC(=O)[C@H](OC(=O)CCC(=O)O)[C@@H](NC(=O)c4ccccc4)c4ccccc4)C(C)=C1C3(C)C)[C@]1(OC(C)=O)CO[C@@H]1C[C@@H]2O
Activity (MCF7 [1]): 50%

remaining at 4 h [2]: 85%
solubility [7]: 350 µg/mL (≈ 310 µM)
half-life [11]: 66 h
SMILES: CO[C@H]1O[C@H](CO)[C@@H](O)[C@@H](O)[C@H]1OC(=O)CCC(=O)O[C@@H](C(=O)O[C@H]1C[C@@]2(O)[C@@H](OC(=O)c3ccccc3)[C@@H]3[C@]4(OC(C)=O)CO[C@@H]4C[C@H](O)[C@@]3(C)C(=O)[C@H](OC(C)=O)C(=C1C)C2(C)C)[C@@H](NC(=O)c1ccccc1)c1ccccc1
IC50 [3]: 7.2 nM
IC50 (A498): 258 nM
IC50 [4]: 60.3 nM
IC50 (HCT-116): 25.6 nM
IC50 (RPTEC [5]): 1580 nM
IC50 (MCF7 [6]): 0.7 nM
IC50 (NCI-H226): 114 nM
Ratio IC50 (RPTEC [8]): 0.0046
IC50 [9]: 9.1 nM
Ratio IC50 (RPTEC [10]): 0.0004
IC50 (MKN-45): 14.1 nM

SMILES: CC(=O)O[C@H]1C(=O)[C@@]2(C)[C@H]([C@H](OC(=O)c3ccccc3)[C@]3(O)C[C@H](OC(=O)[C@H](O)[C@@H](NC(=O)c4ccccc4)c4ccccc4)C(C)=C1C3(C)C)[C@]1(OC(C)=O)CO[C@@H]1C[C@@H]2O [PACLITAXEL]
IC50 [3]: 0.3 nM
IC50 (A498): 61 nM
IC50 [4]: 5.4 nM
IC50 (HCT-116): 0.6 nM
IC50 (RPTEC [5]): 0.9 nM
IC50 (MCF7 [6]): 0.5 nM
solubility [7]: < 4 µg/mL
IC50 (NCI-H226): 6.8 nM
Ratio IC50 (RPTEC [8]): 0.33
IC50 [9]: 0.5 nM
Ratio IC50 (RPTEC [10]): 0.56
IC50 (MKN-45): 0.5 nM
